Results reported in ChEMBL document CHEMBL1250501, “Anti-tubercular agents. Part 5: synthesis and biological evaluation of benzothiadiazine 1,1-dioxide based congeners” (Eur J Med Chem, 2010).
Converted amounts (≈) assume the structure as drawn. The source made the active and inactive calls. The rule behind the calls is not given here.

Legend:
Staphylococcus aureus [1] = test: Antibacterial activity against Staphylococcus aureus at 100 units after 18 hrs by cup plate method; type: functional, organism-based
[2] = test system: Staphylococcus epidermidis; test: Antibacterial activity against Staphylococcus epidermidis at 100 units after 18 hrs by cup plate method; type: functional, organism-based
Candida albicans [3] = test: Antifungal activity against Candida albicans MTCC 227 at 100 units after 48 hrs by cup plate method; type: functional
Bacillus subtilis [4] = test: Antibacterial activity against Bacillus subtilis at 100 units after 18 hrs by cup plate method; type: functional, organism-based
Escherichia coli [5] = test: Antibacterial activity against Escherichia coli at 100 units after 18 hrs by cup plate method; type: functional, organism-based
Klebsiella pneumoniae [6] = test: Antibacterial activity against Klebsiella pneumoniae at 100 units after 18 hrs by cup plate method; type: functional, organism-based
Pseudomonas aeruginosa [7] = test: Antibacterial activity against Pseudomonas aeruginosa at 100 units after 18 hrs by cup plate method; type: functional, organism-based
Aspergillus niger [8] = test: Antifungal activity against Aspergillus niger at 100 units after 48 hrs by cup plate method; type: functional
Aspergillus sp. [9] = test: Antifungal activity against Aspergillus sp. at 100 units after 48 hrs by cup plate method; type: functional
Candida albicans [10] = test: Antifungal activity against Candida albicans MTCC 227 at 50 ug/ml after 48 hrs by cup plate method; type: functional
Procedure, shortened: (§1)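 Agar well (cup plate) diffusion on potato dextrose agar 39 g/L. Compounds dissolved in DMSO and loaded into 6 mm wells. Incubated at 28 ± 2 °C for 48 h. Inhibition zone diameter measured to the nearest millimetre, three replicates per treatment. DMSO solvent as negative control, amphotericin B as positive control.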

Klebsiella pneumoniae [11] = test: Antibacterial activity against Klebsiella pneumoniae at 100 ug/ml after 18 hrs by cup plate method; type: functional; conditions: read-out: DIZ
Procedure, shortened: (§2)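 Agar well diffusion on Mueller-Hinton agar. Inoculum was adjusted to a 0.5 McFarland standard (about […] × 10⁸ CFU/mL) and swabbed over the plate three times, rotating about 60° each time, then the rim was swabbed. Compounds in DMSO went into duplicate 6 mm wells. Plates were incubated at 37 °C for 18 h and inhibition zone diameter read to the nearest mm. DMSO negative control; streptomycin and ciprofloxacin positive controls.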

Klebsiella pneumoniae [12] = test: Antibacterial activity against Klebsiella pneumoniae at 10 ug/ml after 18 hrs by cup plate method; type: functional; conditions: read-out: DIZ; procedure, shortened: as §2
Aspergillus niger [13] = test: Antifungal activity against Aspergillus niger at 75 ug/ml after 48 hrs by cup plate method; type: functional
Procedure, shortened: (§3)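 Agar well (cup plate) diffusion on potato dextrose agar 39 g/L, with compounds dissolved in DMSO. Plates were incubated at 28 ± 2 °C for 48 h and inhibition zones measured to the nearest mm. Three replicates per treatment. Amphotericin B positive control; solvent control included.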

Candida albicans [14] = test: Antifungal activity against Candida albicans MTCC 227 at 25 ug/ml after 48 hrs by cup plate method; type: functional; procedure, shortened: as §1
[15] = test system: Staphylococcus epidermidis; test: Antibacterial activity against Staphylococcus epidermidis at 100 ug/ml after 18 hrs by cup plate method; type: functional; conditions: read-out: DIZ; procedure, shortened: as §2
[16] = test system: Mycobacterium tuberculosis; test: Antimycobacterial activity against Mycobacterium tuberculosis H37Rv after 3 to 4 weeks by broth microdilution assay; type: functional
Procedure, shortened: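 MIC by broth microdilution on compounds active in a single-concentration primary screen. Plates incubated 3–4 weeks at 37 °C in a CO₂ incubator. Wells read visually for absence of growth turbidity.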

Pseudomonas aeruginosa [17] = test: Antibacterial activity against Pseudomonas aeruginosa at 10 ug/ml after 18 hrs by cup plate method; type: functional; procedure, shortened: as §2
Aspergillus sp. [18] = test: Antifungal activity against Aspergillus sp. at 25 ug/ml after 48 hrs by cup plate method; type: functional; procedure, shortened: as §3
Escherichia coli [19] = test: Antibacterial activity against Escherichia coli at 75 ug/ml after 18 hrs by cup plate method; type: functional; conditions: read-out: DIZ; procedure, shortened: as §2
[20] = test system: Staphylococcus epidermidis; test: Antibacterial activity against Staphylococcus epidermidis at 75 ug/ml after 18 hrs by cup plate method; type: functional; conditions: read-out: DIZ; procedure, shortened: as §2
Staphylococcus aureus [21] = test: Antibacterial activity against Staphylococcus aureus at 25 ug/ml after 18 hrs by cup plate method; type: functional; conditions: read-out: DIZ; procedure, shortened: as §2
[22] = test system: Staphylococcus epidermidis; test: Antibacterial activity against Staphylococcus epidermidis at 50 ug/ml after 18 hrs by cup plate method; type: functional; conditions: read-out: DIZ; procedure, shortened: as §2
Escherichia coli [23] = test: Antibacterial activity against Escherichia coli at 10 ug/ml after 18 hrs by cup plate method; type: functional; conditions: read-out: DIZ; procedure, shortened: as §2
Pseudomonas aeruginosa [24] = test: Antibacterial activity against Pseudomonas aeruginosa at 50 ug/ml after 18 hrs by cup plate method; type: functional; conditions: read-out: DIZ; procedure, shortened: as §2
Pseudomonas aeruginosa [25] = test: Antibacterial activity against Pseudomonas aeruginosa at 75 ug/ml after 18 hrs by cup plate method; type: functional; conditions: read-out: DIZ; procedure, shortened: as §2
Klebsiella pneumoniae [26] = test: Antibacterial activity against Klebsiella pneumoniae at 25 ug/ml after 18 hrs by cup plate method; type: functional; conditions: read-out: DIZ; procedure, shortened: as §2
Aspergillus sp. [27] = test: Antifungal activity against Aspergillus sp. at 100 ug/ml after 48 hrs by cup plate method; type: functional; procedure, shortened: as §3
Bacillus subtilis [28] = test: Antibacterial activity against Bacillus subtilis at 25 ug/ml after 18 hrs by cup plate method; type: functional; conditions: read-out: DIZ; procedure, shortened: as §2
Aspergillus niger [29] = test: Antifungal activity against Aspergillus niger at 50 ug/ml after 48 hrs by cup plate method; type: functional, organism-based; procedure, shortened: as §3
Bacillus subtilis [30] = test: Antibacterial activity against Bacillus subtilis at 75 ug/ml after 18 hrs by cup plate method; type: functional; conditions: read-out: DIZ; procedure, shortened: as §2
Klebsiella pneumoniae [31] = test: Antibacterial activity against Klebsiella pneumoniae at 50 ug/ml after 18 hrs by cup plate method; type: functional; conditions: read-out: DIZ; procedure, shortened: as §2
Pseudomonas aeruginosa [32] = test: Antibacterial activity against Pseudomonas aeruginosa at 25 ug/ml after 18 hrs by cup plate method; type: functional; conditions: read-out: DIZ; procedure, shortened: as §2
[33] = test system: Staphylococcus epidermidis; test: Antibacterial activity against Staphylococcus epidermidis at 25 ug/ml after 18 hrs by cup plate method; type: functional; conditions: read-out: DIZ; procedure, shortened: as §2
Pseudomonas aeruginosa [34] = test: Antibacterial activity against Pseudomonas aeruginosa at 100 ug/ml after 18 hrs by cup plate method; type: functional; conditions: read-out: DIZ; procedure, shortened: as §2
Candida albicans [35] = test: Antifungal activity against Candida albicans MTCC 227 at 75 ug/ml after 48 hrs by cup plate method; type: functional; procedure, shortened: as §1
[36] = test system: Staphylococcus epidermidis; test: Antibacterial activity against Staphylococcus epidermidis at 10 ug/ml after 18 hrs by cup plate method; type: functional; conditions: read-out: DIZ; procedure, shortened: as §2
Aspergillus sp. [37] = test: Antifungal activity against Aspergillus sp. at 50 ug/ml after 48 hrs by cup plate method; type: functional; procedure, shortened: as §3
Candida albicans [38] = test: Antifungal activity against Candida albicans MTCC 227 at 100 ug/ml after 48 hrs by cup plate method; type: functional; conditions: MTCC 227, 48 h, read-out: IZ; procedure, shortened: as §3
Aspergillus niger [39] = test: Antifungal activity against Aspergillus niger at 100 ug/ml after 48 hrs by cup plate method; type: functional; procedure, shortened: as §3
Bacillus subtilis [40] = test: Antibacterial activity against Bacillus subtilis at 10 ug/ml after 18 hrs by cup plate method; type: functional; procedure, shortened: as §2
Staphylococcus aureus [41] = test: Antibacterial activity against Staphylococcus aureus at 50 ug/ml after 18 hrs by cup plate method; type: functional; conditions: read-out: DIZ; procedure, shortened: as §2
Aspergillus niger [42] = test: Antifungal activity against Aspergillus niger at 25 ug/ml after 48 hrs by cup plate method; type: functional, organism-based; procedure, shortened: as §3
Klebsiella pneumoniae [43] = test: Antibacterial activity against Klebsiella pneumoniae at 75 ug/ml after 18 hrs by cup plate method; type: functional; conditions: read-out: DIZ; procedure, shortened: as §2
Staphylococcus aureus [44] = test: Antibacterial activity against Staphylococcus aureus at 75 ug/ml after 18 hrs by cup plate method; type: functional; conditions: read-out: DIZ; procedure, shortened: as §2
Staphylococcus aureus [45] = test: Antibacterial activity against Staphylococcus aureus at 10 ug/ml after 18 hrs by cup plate method; type: functional; conditions: read-out: DIZ; procedure, shortened: as §2
Escherichia coli [46] = test: Antibacterial activity against Escherichia coli at 50 ug/ml after 18 hrs by cup plate method; type: functional; conditions: read-out: DIZ; procedure, shortened: as §2
Staphylococcus aureus [47] = test: Antibacterial activity against Staphylococcus aureus at 100 ug/ml after 18 hrs by cup plate method; type: functional; conditions: read-out: DIZ; procedure, shortened: as §2
Escherichia coli [48] = test: Antibacterial activity against Escherichia coli at 25 ug/ml after 18 hrs by cup plate method; type: functional; conditions: read-out: DIZ; procedure, shortened: as §2
Bacillus subtilis [49] = test: Antibacterial activity against Bacillus subtilis at 50 ug/ml after 18 hrs by cup plate method; type: functional; conditions: read-out: DIZ; procedure, shortened: as §2
Bacillus subtilis [50] = test: Antibacterial activity against Bacillus subtilis at 100 ug/ml after 18 hrs by cup plate method; type: functional; conditions: read-out: DIZ; procedure, shortened: as §2
Aspergillus sp. [51] = test: Antifungal activity against Aspergillus sp. at 75 ug/ml after 48 hrs by cup plate method; type: functional; procedure, shortened: as §3
Escherichia coli [52] = test: Antibacterial activity against Escherichia coli at 100 ug/ml after 18 hrs by cup plate method; type: functional; conditions: read-out: DIZ; procedure, shortened: as §2

Structure (SMILES): C[C@@H]1[C@H](O)[C@@H](C)/C=C/C=C/C=C/C=C/C=C/C=C/C=C/[C@H](O[C@@H]2O[C@H](C)[C@@H](O)[C@H](N)[C@@H]2O)C[C@@H]2O[C@](O)(C[C@@H](O)C[C@@H](O)[C@H](O)CC[C@@H](O)C[C@@H](O)CC(=O)O[C@H]1C)C[C@H](O)[C@H]2C(=O)O [AMPHOTERICIN B]
- diameter of the inhibition zone (DIZ) (Staphylococcus aureus [1]): inactive
- diameter of the inhibition zone (DIZ) [2]: inactive
- inhibition zone (IZ) (Candida albicans [3]): 14 mm
- diameter of the inhibition zone (DIZ) (Bacillus subtilis [4]): inactive
- diameter of the inhibition zone (DIZ) (Escherichia coli [5]): inactive
- diameter of the inhibition zone (DIZ) (Klebsiella pneumoniae [6]): inactive
- diameter of the inhibition zone (DIZ) (Pseudomonas aeruginosa [7]): inactive
- inhibition zone (IZ) (Aspergillus niger [8]): 23 mm
- inhibition zone (IZ) (Aspergillus sp. [9]): 14 mm

Structure (SMILES): CCN1C(N2CCN(Cc3ccc([N+](=O)[O-])o3)CC2)=NS(=O)(=O)c2ccccc21
- inhibition zone (IZ) (Candida albicans [10]): inactive
- zone of inhibition at 100 µg/mL (Klebsiella pneumoniae [11]): 19 mm
- zone of inhibition at 10 µg/mL (Klebsiella pneumoniae [12]): 10 mm
- inhibition zone (IZ) (Aspergillus niger [13]): inactive
- inhibition zone (IZ) (Candida albicans [14]): inactive
- zone of inhibition at 100 µg/mL [15]: 24 mm
- MIC [16]: 2.81 µg/mL (≈ 6.7 µM)
- diameter of the inhibition zone (DIZ) (Pseudomonas aeruginosa [17]): inactive
- inhibition zone (IZ) (Aspergillus sp. [18]): inactive
- zone of inhibition at 75 µg/mL (Escherichia coli [19]): 29 mm
- zone of inhibition at 75 µg/mL [20]: 15 mm
- zone of inhibition at 25 µg/mL (Staphylococcus aureus [21]): 16 mm
- zone of inhibition at 50 µg/mL [22]: 12 mm
- zone of inhibition at 10 µg/mL (Escherichia coli [23]): 12 mm
- zone of inhibition at 50 µg/mL (Pseudomonas aeruginosa [24]): 10 mm
- zone of inhibition at 75 µg/mL (Pseudomonas aeruginosa [25]): 22 mm
- zone of inhibition at 25 µg/mL (Klebsiella pneumoniae [26]): 15 mm
- inhibition zone (IZ) (Aspergillus sp. [27]): inactive
- zone of inhibition at 25 µg/mL (Bacillus subtilis [28]): 11 mm
- inhibition zone (IZ) (Aspergillus niger [29]): inactive
- zone of inhibition at 75 µg/mL (Bacillus subtilis [30]): 19 mm
- zone of inhibition at 50 µg/mL (Klebsiella pneumoniae [31]): 11 mm
- zone of inhibition at 25 µg/mL (Pseudomonas aeruginosa [32]): 16 mm
- zone of inhibition at 25 µg/mL [33]: 12 mm
- zone of inhibition at 100 µg/mL (Pseudomonas aeruginosa [34]): 16 mm
- inhibition zone (IZ) (Candida albicans [35]): inactive
- zone of inhibition at 10 µg/mL [36]: 9 mm
- inhibition zone (IZ) (Aspergillus sp. [37]): inactive
- zone of inhibition at 100 µg/mL (Candida albicans [38]): 10 mm
- inhibition zone (IZ) (Aspergillus niger [39]): inactive
- diameter of the inhibition zone (DIZ) (Bacillus subtilis [40]): inactive
- zone of inhibition at 50 µg/mL (Staphylococcus aureus [41]): 16 mm
- inhibition zone (IZ) (Aspergillus niger [42]): inactive
- zone of inhibition at 75 µg/mL (Klebsiella pneumoniae [43]): 20 mm
- zone of inhibition at 75 µg/mL (Staphylococcus aureus [44]): 21 mm
- zone of inhibition at 10 µg/mL (Staphylococcus aureus [45]): 13 mm
- zone of inhibition at 50 µg/mL (Escherichia coli [46]): 16 mm
- zone of inhibition at 100 µg/mL (Staphylococcus aureus [47]): 10 mm
- zone of inhibition at 25 µg/mL (Escherichia coli [48]): 20 mm
- zone of inhibition at 50 µg/mL (Bacillus subtilis [49]): 17 mm
- zone of inhibition at 100 µg/mL (Bacillus subtilis [50]): 23 mm
- inhibition zone (IZ) (Aspergillus sp. [51]): inactive
- zone of inhibition at 100 µg/mL (Escherichia coli [52]): 30 mm
